Rows were chosen to be rich in hits. Some 3.1% of all compounds tested hit in one or more screens of this group.
PAFAH1B3 FP inh: PAFAH1B3 (human) inhibition. Q15102. recombinant PAFAH1B3, FP-rhodamine probe, fluorescence polarization. inhibition, % at 3.39 µM. actives 0.28% (n = 340,000);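 active = inhibition above the screen-wide average of all tested compounds plus 3 SD, cut at about 25% in these data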;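 also: 0% = enzyme with DMSO only and 100% = wells lacking PAFAH1B3 protein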
Target sequence (Q15102 whole entry, looked up): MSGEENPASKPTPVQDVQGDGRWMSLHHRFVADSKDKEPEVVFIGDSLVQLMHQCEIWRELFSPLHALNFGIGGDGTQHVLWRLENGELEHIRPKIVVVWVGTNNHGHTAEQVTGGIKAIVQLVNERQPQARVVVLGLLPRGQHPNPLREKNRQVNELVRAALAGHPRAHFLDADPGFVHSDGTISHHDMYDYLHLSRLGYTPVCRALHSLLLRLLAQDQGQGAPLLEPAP
PAFAH2 FP inh: inhibitors of human PAFAH2; Q99487; recombinant PAFAH2, FP-rhodamine activity probe, fluorescence polarization; inhibition, % at 3.39 µM; actives 0.99% (n = 340,000);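 active = inhibition above the mean over all tested compounds plus 3 SD, cut at about 30% in these data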;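 also: inhibitors block probe labeling of enzyme so polarization drops; 0% = enzyme with DMSO and 100% = wells lacking PAFAH2 protein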
pPAFAH inh: inhibitors of human plasma PAF acetylhydrolase (pPAFAH) | actives 1.5% (n = 330,000) | recombinant pPAFAH, FP-rhodamine probe fluorescence polarization | AID 463082 | inhibition, % at 3.39 µM;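 active = inhibition above the mean inhibition across the screen plus 3 SD, cut at about 25% in these data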;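 also: inhibitors block binding of the rhodamine activity-based probe so polarization drops; 0% = enzyme with DMSO and 100% = wells lacking pPAFAH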
Apaf-1 inh: blocks human Apaf-1 apoptosome activity. O14727. reconstituted apoptosome caspase-3 activity, DEVD-Rh110 fluorescence. inhibition, % at 20 µM. actives 0.71% (n = 330,000). AID 489030; active = inhibition of at least 40% at 20 µM;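 also: plate controls were DMSO wells for no effect and DEVD-CHO caspase inhibitor wells for full effect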
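System – cell-free apoptosome with Apaf-1, procaspase-3 and caspase-9 · Buffer or medium – pH 7.5 Hepes buffer with CHAPS, BSA, DTT · Also added – cytochrome c with DEVD-Rh110 · Times – 30 min compound preincubation, 50 min activation, room temperature · Technique – Rh110 fluorescence intensity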
PAFAH1B2 FP inh: blocks human PAF acetylhydrolase 1b catalytic subunit 2 | AID 492953 | recombinant PAFAH1B2, FP-rhodamine activity probe, fluorescence polarization | P68402 | actives 1.2% (n = 340,000) | inhibition, % at 3.39 µM;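 active = inhibition above the mean of all tested compounds plus 3 SD, cut at about 24% in these data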;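 also: 0% = enzyme with DMSO and 100% = wells lacking PAFAH1B2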
Target sequence (P68402 whole entry, looked up): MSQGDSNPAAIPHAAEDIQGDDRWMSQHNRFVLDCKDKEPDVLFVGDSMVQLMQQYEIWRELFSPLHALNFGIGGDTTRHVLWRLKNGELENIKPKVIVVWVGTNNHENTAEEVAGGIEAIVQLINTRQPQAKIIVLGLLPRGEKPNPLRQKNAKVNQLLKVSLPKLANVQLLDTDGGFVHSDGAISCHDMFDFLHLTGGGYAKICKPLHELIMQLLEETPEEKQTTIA
PAFAH2 FP conf: confirmation of human PAFAH2 inhibitors | recombinant PAFAH2, FP-rhodamine activity probe, fluorescence polarization | actives 65% (n = 2,300) | inhibition, % at 3.39 µM | shares compounds with PAFAH2 FP inh;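 active = mean inhibition over three repeats above a set limit taken from the earlier primary screen, cut at about 30% in these data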;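 also: inhibitor blocks binding of rhodamine activity probe so polarization falls; 0% = enzyme with DMSO and 100% = wells lacking PAFAH2 protein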
PAFAH1B3 confirm: PAFAH1B3 (human) inhibition, confirmed; shares compounds with PAFAH1B3 FP inh; actives 30% (n = 390); inhibition, % at 3.39 µM; recombinant PAFAH1B3, FP-Rh activity-based probe, fluorescence polarization;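 active = average inhibition over triplicate runs above the hit cutoff set in the earlier primary screen, cut at about 25% in these data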;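 also: 0% = enzyme with DMSO and 100% = wells lacking PAFAH1B3 protein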
Numbers without * were called inactive; · = no result shown; ! = not confirmed by another sample.

SMILES	PAFAH1B3 FP inh	PAFAH2 FP inh	pPAFAH inh	Apaf-1 inh	PAFAH1B2 FP inh	PAFAH2 FP conf	others
COc1ccc2[nH]c3c(c2c1)CCN1C(=O)C(CC(=O)NCCC2=CCCCC2)C[C@H](C(=O)N2CCCCC2)[C@@]31CCc1ccccc1 (stereo partly drawn)	-3	-6	0	10	2	·
Cc1ccc(C(=O)OCC(=O)NC2CC2)s1	10	70*	8	-3	4	55*
Cc1ccc(C(=O)OCC(=O)NN2C(=O)NC3(CCC(C)CC3)C2=O)cc1 (stereo not drawn)	1	74*	15	6	-3	54*
Cc1ccc(C(=O)NNC(=O)c2ccc(Br)s2)cc1S(=O)(=O)N1CCOCC1	4	39*	5	-11	1	-4
CCNc1ccc(C(=O)OCC(=O)NC(=O)NCC(C)C)cc1[N+](=O)[O-]	8	33*	0	4	3	27
O=C(COC(=O)c1cccnc1Cl)Nc1cc(S(=O)(=O)N2CCCCCC2)ccc1Cl	7	32*	·	20	6	24
O=C(COC(=O)c1cccc(S(=O)(=O)N2CCOCC2)c1)Nc1ccc(Cl)cn1	5	64*	3	2	2	47*
Cc1ccccc1-c1ncc(CN2CCC(CO)(CCCc3ccccc3)CC2)cn1	2	-3	-4	14	3	·
O=C(COC(=O)c1ccco1)NCc1cccs1	3	34*	-6	3	2	20
COc1cc(CCNC2=CC(=O)c3ncccc3C2=O)ccc1O	35*	13	·	·	11	·	PAFAH1B3 confirm=22
Cc1ccc(-c2ccc(/C=C3\C(=O)ON=C3c3ccccc3)o2)c([N+](=O)[O-])c1	5	32*	19	-17	12	25
O=C(COC(=O)c1ccco1)NCc1ccc(Cl)cc1Cl	7	69*	-3	-4	4	51*
Cc1ccc(S(=O)(=O)Nc2ccccc2C(N)=O)cc1	9	5	-4	1	2	·
N=c1c(C(=O)NC2CCCCC2)cc2c(=O)n3ccccc3nc2n1CCc1ccccc1	0	5	11	8	1	·
CCOc1ccccc1NC(=O)C1CCN(c2nc(-c3ccc(OC)cc3)no2)CC1	8	8	6	16	7	·
Cc1[nH]c2ccccc2c1/C=N/NC(=O)c1ccccc1	4	5	8	0	5	·
COc1cc(C2Nc3cccc4cccc(c34)N2)cc(OC)c1O	35*	23	6	36	13	·	PAFAH1B3 confirm=11
Cc1ccc(S(=O)(=O)Nc2ccc3c(c2)nc2n3CCN(Cc3ccccc3)C2)cc1	4	-23	6	2	11	·
Cc1[nH]c2ccc(C(=O)OCC(=O)Nc3cccc(S(N)(=O)=O)c3)cc2c1C	-1	69*	2	-15	0	64*
CC(=O)c1ccc(S(=O)(=O)N2CCN(C(=O)c3ccc(-n4nc(C)c(Cl)c4C)cc3)CC2)cc1	2	50*	-2	39	-7	43*
Cc1ccsc1CN(C)CC(=O)NCC(=O)Nc1ccc(F)c(F)c1F	3	1	1	-8	9	·
COc1ccc2oc(C(=O)OCC(=O)N(C)CC(=O)Nc3ccc(C)cc3)c(C)c2c1	1	4	5	4	9	·
CCN(CC1CCCO1)C(=O)c1cc(COc2ccccc2SC)on1 (stereo not drawn)	1	1	2	9	4	·
O=C(COC(=O)c1ccc(Cl)cc1)NC1CCCCCC1	4	78*	9	1	4	79*
COc1ccc(/C=C/C(=O)OCC(=O)NCc2ccccc2Cl)cc1OC	12	79*	-3	1	0	76*
SMILES	PAFAH1B3 FP inh	PAFAH2 FP inh	pPAFAH inh	Apaf-1 inh	PAFAH1B2 FP inh	PAFAH2 FP conf	others
Cc1[nH]c2ccccc2c1/C=N/Nc1nc(N2CCCCC2)nc(N2CCCCC2)n1	26*	-10	8	-11	12	·	PAFAH1B3 confirm=9
Cc1ccc(C(=O)CNc2cc(C)ccc2C)cc1	2	-9	4	10	0	·
Cc1cccc(C(C)C)c1NC(=O)c1ccc(OCC2CCCO2)cc1 (stereo not drawn)	0	2	0	4	5	·
CS/C(=N\S(=O)(=O)c1cccs1)NC(=O)CSc1nc2ccccc2s1	31*!	3	8	-6	20	·	PAFAH1B3 confirm=20
CCc1ccc(Oc2cc(C)nc(N)n2)cc1	-1	-8	11	5	4	·
NC(=O)c1ccsc1NC(=O)CN1C(=O)NC2(CCCCC2)C1=O	8	-5	2	-14	-1	·
O=C(COC(=O)CSc1ccc(F)cc1)NNC(=O)c1ccc([N+](=O)[O-])cc1	10	3	21	0	20	·
COc1ccccc1Nc1nc(N)nc(CSC(=S)N2CCCCC2)n1	2	37*	0	-3	1	26
COc1ccc(C(=O)OCCOc2cccc(Cl)c2)cc1S(=O)(=O)N1CCOCC1	13	35*	4	28	8	19
O=[N+]([O-])c1ccc(O)c(-c2nn[nH]n2)c1	28*	-2	1	0	11	·	PAFAH1B3 confirm=26*
Nc1cc(C(=O)OCC(=O)NC(c2ccccc2)c2ccccc2)ccc1Cl	4	-3	0	-2	6	·
O=C(CCC1CCCCC1)NC1CCCCC1	4	1	3	-1	6	·
Oc1ccc(Cl)cc1CNc1cccc2cccnc12	28*	-3	21	91*	17	·	PAFAH1B3 confirm=6
CCc1cccc2c(N=O)c(O)[nH]c12	28*	11	10	-2	12	·	PAFAH1B3 confirm=24
CC(C)CNC(=O)COC(=O)c1cccc(S(=O)(=O)NCC(F)(F)F)c1	4	31*	13	3	2	20
Cc1ccnc2nc(C(=O)OCC(=O)Nc3ccc4c(c3)OCCO4)nn12	8	3	4	-7	7	·
CN(CC(=O)Nc1ccccc1Cl)C(=O)COC(=O)Cc1ccc(F)cc1	12	-2	8	1	5	·
CCOc1ccc(CCNC(=O)COC(=O)c2cccc(S(=O)(=O)N3CCCC3)c2)cc1OCC	1	-6	6	9	0	·
CCc1nc2ccc(C(=O)N3CCN(c4ccc([N+](=O)[O-])cc4)CC3)cc2nc1CC	6	1	2	23	3	·
CCCN1CCCc2cc(CN)ccc21	30*	10	21	84*	1	·	PAFAH1B3 confirm=16
CC(=O)Nc1ccc(NC(=O)CN(C)CC(=O)Nc2ccccc2Br)cc1	7	-7	-8	3	4	·
Cn1nc(C(C)(C)C)c(NC(=O)c2ccc(F)cc2)c1C(C)(C)C	31*	-4	1	-25	-2	·	PAFAH1B3 confirm=7
CC1(c2nnc(-c3ccncc3)o2)CC(c2ccc(F)cc2)=NO1 (stereo not drawn)	26*	-32	0	-3	6	·	PAFAH1B3 confirm=10
O=C(COC(=O)c1cc(S(=O)(=O)N2CCOCC2)ccc1F)Nc1ccc(Cl)cn1	-3	-10	-1	1	2	·
